Data set [1] deals with L1210. The data set is described as follows: In vivo activity against murine L1210 tumor system at the dose of 36 mg/kg, activity expressed as KE. Format: functional, Mus musculus. Put shortly: (§1)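 L1210 lymphocytic leukemia: ascitic fluid with ca. 10^6 cells injected ip into CD2F1 mice. Dosing started 24 h after inoculation and was repeated daily for five doses in total, from solutions or suspensions made fresh each day. Toxicity day survivors were scored on day 5. Body weight difference is day 5 minus day 1. %T/C is based on median survival time versus controls.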

Data set [2] has as its system L1210. The experiment in a line: In vivo activity against murine L1210 tumor system at the dose of 60 mg/kg, activity expressed as body weight difference; T-C. Format: functional, Mus musculus. Put shortly: as §1
A short description of data set [3]: In vivo activity against murine M5076 tumor system at the dose of 100 mg/kg, activity expressed as KE. Format: functional, Mus musculus. Put shortly:
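M5076: ascitic fluid with ca. 10^6 cells inoculated ip into CD2F1 mice. Dosing started 24 h after inoculation and was then given every 4 days for four doses in total, from solutions or suspensions made fresh each day. Toxicity day survivors were scored on day 5. Body weight difference is day 14 minus day 1. %T/C is based on median survival time versus controls.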

Data set [4] in a line: Effect of pH on carbamate hydrolysis in 0.05 M buffer concentration at the pH 2.0, 25 degree C. Format: ADME. Put shortly: (§2)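 Bis-carbamate in acetonitrile–water (1:1; buffer added to a 0.5 mg/mL acetonitrile solution), 0.05 M buffer, ionic strength 0.136 (KCl), 25 ± 0.1 °C. Buffers: phosphate pH 2.0; citrate pH 3.0–3.5; succinate pH 4.0; acetate pH 5.0; phosphate pH 6.0–8.0; borate pH 9.0; carbonate pH 10.0. HPLC bis-carbamate peak-area loss, ln(area0/areat) vs time slope = kobs. Duplicates averaged.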

In data set [5] the test system is L1210. The data set is described as follows: In vivo activity against murine L1210 tumor system at the dose of 100 mg/kg, activity expressed as body weight difference; T-C. It counts as functional, Mus musculus. A digest of the protocol: as §1
Data set [6] relates to L1210. The data set is described as follows: In vivo activity against murine L1210 tumor system at the dose of 60 mg/kg, activity expressed as KE. Format: functional, Mus musculus. Put shortly:
as §1

Data set [7] deals with L1210. The experiment in a line: In vivo activity against murine L1210 tumor system at the dose of 100 mg/kg, activity expressed as KE. It counts as functional, Mus musculus.
Data set [8] has as its system L1210. The data set is described as follows: In vivo activity against murine L1210 tumor system at the dose of 36 mg/kg, activity expressed as body weight difference; T-C. Format: functional, Mus musculus. Put shortly:
as §1

The subject of data set [9] is P388. The experiment in a line: In vivo activity against P388 Lymphocytic Leukemia in CD2F1 mice at the dose of 200 mg/kg, activity expressed as body weight difference; T-C. It counts as functional, Mus musculus. Put shortly:
(§3)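 CD2F1 mice were inoculated with ascitic fluid holding ca. 10^6 P388 cells. Drug was given daily from 24 h after inoculation, from solutions or suspensions made fresh each day, some as a saline suspension. TDS is survivors/initial animals on day 5. BWD is body weight on day 5 minus day 1. %T/C compares median survival of treated and control mice.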

For data set [10], the system named is P388. The experiment in a line: In vivo activity against P388 Lymphocytic Leukemia in CD2F1 mice at the dose of 400 mg/kg, activity expressed as TDS; 2/6. It counts as functional, Mus musculus. Put shortly:
as §3

Data set [11] in a line: Effect of pH on carbamate hydrolysis in 0.05 M buffer concentration at the pH 9.0, 25 degree C. Format: ADME. Put shortly:
as §2

Data set [12] can be described thus: Half life at the pH 5.0. It counts as ADME. As to conditions: buffer. Put shortly: as §2
Data set [13] can be described thus: Half life at the pH 3.5. Format: ADME. Conditions: buffer. Put shortly:
as §2

A short description of data set [14]: Effect of pH on carbamate hydrolysis in 0.05 M buffer concentration at the pH 7.4, 25 degree C. Format: ADME. A digest of the protocol:
as §2

A short description of data set [15]: Effect of pH on carbamate hydrolysis in 0.05 M buffer concentration at the pH 3.0, 25 degree C. Format: ADME. Put shortly:
as §2

The nature of data set [16]: Half life at the buffer concentration of 0.025 M. It counts as ADME. A digest of the protocol: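 Bis-carbamate in acetonitrile–water (1:1), 25 ± 0.1 °C. Citrate buffer at pH 3.0 or phosphate buffer at pH 7.4, at 0.01, 0.025 or 0.05 M, ionic strength 0.136 (KCl). Kinetics followed by HPLC as the decrease in bis-carbamate peak area. The regression slope of ln(area0/areat) vs time gave pseudo-first-order kobs. Duplicates averaged.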

Data set [17] in a line: Effect of pH on carbamate hydrolysis in 0.05 M buffer concentration at the pH 10.0, 25 degree C. Format: ADME. A digest of the protocol: as §2
In data set [18] the test system is L1210. The data set is described as follows: In vivo activity against murine L1210 tumor system at the dose of 36 mg/kg, activity expressed as %T/C. Format: functional, Mus musculus. Put shortly: as §1
Data set [19] in a line: In vivo activity against murine M5076 tumor system at the dose of 60 mg/kg, activity expressed as TDS; 10/10. It counts as functional, Mus musculus.
A short description of data set [20]: Effect of phosphate buffer on the hydrolysis of alpha Fluoropyridinium Moity at the concentration of 0.02M, pH 8.0, 25 degree C. Format: ADME. Put shortly: (§4)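 α-Fluoropyridinium hydrolysis to pyridone in phosphate buffer at 0.02, 0.05 or 0.10 M, pH 6.5 or 8.0, ionic strength […] °C. Pyridinium UV absorbance maximum followed with time to give pseudo-first-order kobs and half-life.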

Data set [21] can be described thus: Half life at the ionic strength 0.50 M NaCl. It counts as ADME. A digest of the protocol:
(§5)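 Pyridinium salt in 0.02 M phosphate buffer, pH 7.4, 25 °C, with NaCl varied 0.10–1.0 M. Loss of the pyridinium chromophore's UV absorbance maximum (conversion to pyridone) followed over time. Pseudo-first-order kobs and half-life derived from that decay.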

In data set [22] the test system is L1210. The data set is described as follows: In vivo activity against murine L1210 tumor system at the dose of 25 mg/kg, activity expressed as %T/C. Format: functional, Mus musculus. Put shortly:
as §1

The subject of data set [23] is P388. The experiment in a line: In vivo activity against P388 Lymphocytic Leukemia in CD2F1 mice at the dose of 100 mg/kg, activity expressed as body weight difference. It counts as functional, Mus musculus. A digest of the protocol: as §3
Data set [24] concerns P388. The data set is described as follows: In vivo activity against P388 Lymphocytic Leukemia in CD2F1 mice at the dose of 100 mg/kg, activity expressed as TDS; 1/6. It counts as functional, Mus musculus. A digest of the protocol:
as §3

Data set [25] can be described thus: In vivo activity against murine M5076 tumor system at the dose of 50 mg/kg, activity expressed as KE. Format: functional, Mus musculus.
Data set [26] in a line: Effect of pH on the hydrolysis of pyridinium Moity in 0.05 M buffer concentration at the pH 7.0. Format: ADME. A digest of the protocol:
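Pyridinium salt in 0.05 M phosphate buffer, pH 6.0–8.0 (set by pH meter), ionic strength 0.25 M, 25 °C. Decrease in the pyridinium UV absorbance maximum followed over time to give pseudo-first-order kobs and half-life.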

A short description of data set [27]: Effect of Ionic strength (1.0M NaCl)on the hydrolysis of pyridinium Moity in 0.02 M buffer concentration, pH 7.4,25 degree C. It counts as ADME. A digest of the protocol:
as §5

Data set [28] in a line: In vivo activity against murine M5076 tumor system at the dose of 50 mg/kg, activity expressed as TDS; 10/10. Format: functional, Mus musculus.
A short description of data set [29]: Effect of phosphate buffer concentration on the hydrolysis of alpha Fluoropyridinium Moity at the concentration of 0.02M, pH 6.5, 25 degree C. It counts as ADME. A digest of the protocol:
as §4

A further data set deals with MX1. The data set is described as follows: In vivo activity against murine MX-1 tumor system at the dose of 37.5 mg/kg, activity expressed as %T/C. Format: functional, Mus musculus.
Data set [30] relates to L1210. The experiment in a line: In vivo activity against murine L1210 tumor system at the dose of 100 mg/kg, activity expressed as TDS; 0/6. Format: functional, Mus musculus. A digest of the protocol: as §1
Data set [31] deals with P388. The experiment in a line: In vivo activity against P388 Lymphocytic Leukemia in CD2F1 mice at the dose of 12.5 mg/kg, activity expressed as body weight difference. It counts as functional, Mus musculus. Put shortly:
as §3

The subject of data set [32] is L1210. The data set is described as follows: In vivo activity against murine L1210 tumor system at the dose of mg/kg, activity expressed as KE. It counts as functional, Mus musculus. Put shortly:
as §1

The half-life is the time needed for the level to fall by half in the phase considered. Read a low half-life as rapid decline. As a reminder, the T/C is the ratio of treated to control.

For the compound `CC(C)NC(=O)OCc1c(COC(=O)NC(C)C)c(-c2ccn(C)c(=O)c2)n2c1CCC2`, the KE was -0.86 in the data set on L1210 [1], -1.49 in data set [3], -0.5 with L1210 [6] and -0.22 with L1210 [7]. Also, the BWD is -3.2 g in the data set on L1210 [2], -4.2 g in the data set with L1210 [5], -0.3 g in the data set with L1210 [8] and -1.4 g in the data set with P388 [9]. Further, the K obs in data set [4] amounted to 0.33 min⁻¹; in [11], 0.0129 min⁻¹; in data set [14], 0.013 min⁻¹; in [15] it was 0.0304 min⁻¹; in data set [17], 0.0133 min⁻¹. The TDS with P388 [10] stood at 2; in data set [19] it was 10. Also, the half-life in data set [12] was found to be 50 min; in [13], 32.5 min; in [16] it was 51.9 min. This compound also came in with a T/C with L1210 [18] of 135%.
Consider `CC(C)NC(=O)OCc1c(COC(=O)NC(C)C)c(-c2cc[n+](C)c(F)c2)n2c1CCC2.[I-]`, for which the K obs in data set [20] came out at 0.0132 min⁻¹; in data set [26], 0.0208 min⁻¹; in data set [27], 0.007 min⁻¹; in [29], 0.0052 min⁻¹. The compound further returned a half-life in [21] of 63.2 min. The results for the T/C in the data set on L1210 [22] and with MX1 were 118% and 69%, respectively. Besides, the results for the BWD with P388 [23] and in the data set with P388 [31] were -7.6 g and -1.3 g, respectively. Moreover, the TDS in the data set on P388 [24] is on record as 1; in data set [28] it was 10; with L1210 [30], 0. In addition, the KE in data set [25] is recorded as -1.59; with L1210 [32], -2.08.

Values taken from ChEMBL document CHEMBL1124794, “Synthesis, chemistry, and antineoplastic activity of alpha-halopyridinium salts: potential pyridone prodrugs of acylated vinylogous carbinolamine tumor inhibitors” (J Med Chem, 1990).
